Activity calls are given as the source filed them. The rule behind the calls is not given here.
What was measured:
Mus musculus [1] = assay: Anticonvulsant activity in STD-dd mouse assessed as protection against hind-limb extensor component of maximal electroshock seizure at 100 mg/kg, po administered via gavage measured 2 hrs after drug dosing; type: functional, organism-based; parameters: dose 100 mg/kg
In short: (§1)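 Mice dosed by gavage as a suspension in 5% tragacanth solution. Maximal electroshock was given as 60-Hz, 25-mA current for 0.2 s through corneal electrodes, 2 h after dosing. Protection was scored as prevention of hind-limb extension. Preliminary screen used 100 mg/kg. For ED50, groups of ten mice per dose level at ≥4 dose levels, with values calculated by Litchfield–Wilcoxon.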

[2] = Neurotoxicity in po dosed STD-dd mouse assessed as muscle incoordination administered via gavage by rotarod test; type: toxicity, organism-based, Muscle tissue; conditions: in vivo
In short: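 Gavage dosing as a suspension in 5% tragacanth solution, with ten mice per dose level at ≥4 levels. Rotarod test 2 h after dosing used a horizontal rod 2.5 cm in diameter rotating at 11 rpm. Minimal neurotoxicity end point was muscle incoordination, i.e. inability to stay on the rod. NTD50 was calculated by Litchfield–Wilcoxon.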

Mus musculus [3] = assay: Anticonvulsant activity in po dosed STD-dd mouse assessed as protection against hind-limb extensor component of maximal electroshock seizure administered via gavage measured 2 hrs after drug dosing; type: functional; in short: as §1

| SMILES | Activity (Mus musculus [1]) | TD50 [2] [mg/kg] | ED50 (Mus musculus [3]) [mg/kg] |
| --- | --- | --- | --- |
| CN(C)NS(=O)(=O)Cc1noc2ccccc12 | inactive |  |  |
| CN(C)S(=O)(=O)Cc1noc2ccc(Cl)cc12 |  | 250 | 57 |
| O=C1NC(=O)C(c2ccccc2)(c2ccccc2)N1 [PHENYTOIN] |  | 111 | 10 |
| NS(=O)(=O)Cc1noc2ccc([N+](=O)[O-])cc12 | inactive |  |  |
| NS(=O)(=O)Cc1noc2ccc(Cl)cc12 |  | 52 | 14 |
| CCCNS(=O)(=O)Cc1noc2ccccc12 | inactive |  |  |
| O=S(=O)(Cc1noc2ccccc12)N1CCOCC1 | inactive |  |  |
| CNS(=O)(=O)Cc1noc2ccc(F)cc12 |  | 168 | 35 |
| CNS(=O)(=O)Cc1noc2ccc(Cl)cc12 |  | 60 | 20 |
| CC(C)NS(=O)(=O)Cc1noc2ccc(F)cc12 |  | 109 | 38 |
| O=S(=O)(Cc1noc2ccccc12)N1CCCCC1 | inactive |  |  |
| NS(=O)(=O)Cc1noc2ccc(F)cc12 |  |  | 15 |
| CCNS(=O)(=O)Cc1noc2ccccc12 |  | 223 | 39 |
| COc1ccc2onc(CS(N)(=O)=O)c2c1 | inactive |  |  |
| O=S(=O)(Cc1noc2ccccc12)Nc1ccccc1 | inactive |  |  |
| O=S(=O)(Cc1noc2ccccc12)N1CCN(Cc2ccccc2)CC1 | inactive |  |  |
| NNS(=O)(=O)Cc1noc2ccccc12 | inactive |  |  |
| Cc1cccc2c(CS(N)(=O)=O)noc12 | inactive |  |  |
| CCNS(=O)(=O)Cc1noc2ccc(Br)cc12 |  | 66 | 18 |
| CN(C)CCCNS(=O)(=O)Cc1noc2ccccc12 | inactive |  |  |
| CC(C)NS(=O)(=O)Cc1noc2ccccc12 |  | 340 | 56 |
| NS(=O)(=O)CCc1noc2ccccc12 |  |  | 26 |
| CCNS(=O)(=O)Cc1noc2ccc(F)cc12 |  | 200 | 32 |

| SMILES | Activity (Mus musculus [1]) | TD50 [2] [mg/kg] | ED50 (Mus musculus [3]) [mg/kg] |
| --- | --- | --- | --- |
| CNS(=O)(=O)Cc1noc2ccccc12 |  |  | 23 |
| CCNS(=O)(=O)Cc1noc2ccc(Cl)cc12 |  |  | 21 |
| CN(C)S(=O)(=O)Cc1noc2ccc(Br)cc12 |  | 100 | 45 |
| O=S(=O)(Cc1noc2ccccc12)NCCO | inactive |  |  |
| CN(C)S(=O)(=O)Cc1noc2ccc(F)cc12 |  | 350 | 32 |
| CNS(=O)(=O)Cc1noc2ccc(Br)cc12 |  |  | 15 |
| CC(C)NS(=O)(=O)Cc1noc2ccc(Br)cc12 |  | 93 | 22 |
| NS(=O)(=O)Cc1noc2ccccc12 [ZONISAMIDE] |  |  | 20 |
| O=S(=O)(Cc1noc2ccccc12)N1CCN(c2ccccc2)CC1 | inactive |  |  |
| COC(=O)c1ccccc1NS(=O)(=O)Cc1noc2ccccc12 | inactive |  |  |
| CN1CCN(S(=O)(=O)Cc2noc3ccccc23)CC1 |  |  | 57 |
| CCC1(CC)C(=O)NC(=O)N(C)C1=O [METHARBITAL] |  | 87.9 | 60.8 |
| NS(=O)(=O)CCCc1noc2ccccc12 |  |  | 39 |
| CN(C)S(=O)(=O)Cc1noc2ccccc12 |  |  | 37 |
| O=S(=O)(Cc1noc2ccccc12)NCc1ccccc1 | inactive |  |  |
| O=S(=O)(Cc1noc2ccccc12)NO |  |  | 32 |
| Cc1ccc2onc(CS(N)(=O)=O)c2c1 | inactive |  |  |
| NS(=O)(=O)Cc1noc2cc(F)ccc12 |  |  | 19 |
| CN1CCN(S(=O)(=O)Cc2noc3ccc(F)cc23)CC1 |  | 142 | 100 |
| CN1CCN(S(=O)(=O)Cc2noc3ccc(Br)cc23)CC1 |  | 87 | 88 |
| NS(=O)(=O)Cc1noc2ccc(Br)cc12 |  | 60 | 14 |
| CC(C)NS(=O)(=O)Cc1noc2ccc(Cl)cc12 |  |  | 100 |
